# Assay results pooled from the literature.
# Target: Mitogen-activated protein kinase kinase kinase 5 (MAP3K5, Homo sapiens, UniProt Q99683)
# One construct used (Q99683 1-1374): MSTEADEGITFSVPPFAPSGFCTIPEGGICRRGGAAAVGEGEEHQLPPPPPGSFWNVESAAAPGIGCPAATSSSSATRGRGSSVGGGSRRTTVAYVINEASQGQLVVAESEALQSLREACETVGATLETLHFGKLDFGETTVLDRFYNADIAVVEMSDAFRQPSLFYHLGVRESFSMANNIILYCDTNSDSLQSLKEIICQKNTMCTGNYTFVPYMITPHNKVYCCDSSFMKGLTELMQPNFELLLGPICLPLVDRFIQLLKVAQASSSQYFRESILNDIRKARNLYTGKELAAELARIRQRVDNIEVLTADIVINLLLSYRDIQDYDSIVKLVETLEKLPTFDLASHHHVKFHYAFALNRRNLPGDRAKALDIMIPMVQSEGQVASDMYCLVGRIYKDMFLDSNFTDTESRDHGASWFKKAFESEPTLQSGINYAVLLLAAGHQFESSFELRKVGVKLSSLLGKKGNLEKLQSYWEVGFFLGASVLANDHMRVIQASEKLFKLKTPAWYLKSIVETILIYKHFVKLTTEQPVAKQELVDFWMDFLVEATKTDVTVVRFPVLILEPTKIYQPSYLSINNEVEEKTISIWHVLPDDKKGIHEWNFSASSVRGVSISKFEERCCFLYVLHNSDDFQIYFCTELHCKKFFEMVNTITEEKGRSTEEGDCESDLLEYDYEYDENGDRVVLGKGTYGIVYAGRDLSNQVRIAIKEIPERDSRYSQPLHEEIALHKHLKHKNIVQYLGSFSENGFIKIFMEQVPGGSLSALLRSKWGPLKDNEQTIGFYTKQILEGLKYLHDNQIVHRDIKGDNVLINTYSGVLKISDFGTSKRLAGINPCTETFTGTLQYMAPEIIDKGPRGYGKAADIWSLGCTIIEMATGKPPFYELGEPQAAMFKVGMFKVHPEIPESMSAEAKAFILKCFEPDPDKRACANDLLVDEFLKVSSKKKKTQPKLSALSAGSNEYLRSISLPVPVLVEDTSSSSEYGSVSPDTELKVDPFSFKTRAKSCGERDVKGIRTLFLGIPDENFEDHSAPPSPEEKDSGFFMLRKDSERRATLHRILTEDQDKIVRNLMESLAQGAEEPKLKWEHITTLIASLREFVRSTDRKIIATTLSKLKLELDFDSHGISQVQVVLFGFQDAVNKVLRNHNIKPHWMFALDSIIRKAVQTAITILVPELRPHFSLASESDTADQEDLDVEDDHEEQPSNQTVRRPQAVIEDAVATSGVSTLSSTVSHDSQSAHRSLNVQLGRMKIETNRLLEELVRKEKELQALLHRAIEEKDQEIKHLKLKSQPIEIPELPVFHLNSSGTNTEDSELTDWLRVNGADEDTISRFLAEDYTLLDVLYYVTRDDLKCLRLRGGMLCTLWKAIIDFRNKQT
Compound,read-out,technique,concentration,remaining binding
COc1cnc(Nc2cccc(S(N)(=O)=O)c2)nc1N1CCN(c2ccccc2)CC1,binding,competition with immobilised ligand,1 µM,100%
O=C(c1ccc(Nc2ncc(Cl)c(-c3cc4ccccc4s3)n2)cc1)N1CCC(N2CCCC2)CC1,binding,competition with immobilised ligand,1 µM,100%
CN(c1nccc(-c2cnn3ncccc23)n1)C1CC1,binding,,1 µM,100%
c1cncc(-c2cccc(Nc3nccc(NC4CCCCC4)n3)c2)c1,binding,competition with immobilised ligand,10 µM,100%
C=CC(=O)N1CCC(C(=O)NCC(=O)N2CCN(c3nc(-c4cnc(N)nc4C(F)F)nc(N4CCOCC4)n3)CC2)CC1,binding,competition with immobilised ligand,1 µM,100%
C[C@H](c1ccnc(Nc2nc3ccc(-c4cc(N(C)C)ncn4)cc3[nH]2)c1)N1CCN(C(=O)CC(F)(F)F)CC1,cell-free assay,competition with immobilised ligand,0.1 µM,100%
O=C(NCCCN1CCOCC1)c1ccc(Nc2ncc(Cl)c(-c3ccc(Cl)s3)n2)cc1,binding,competition with immobilised ligand,1 µM,100%
CN(C)c1nccc(-c2cnn3ncccc23)n1,binding,,1 µM,87%
C[C@@H]1CN(c2cc(-c3nn(C)c4ccc(OC5(C)CC5)cc34)ncn2)C[C@H](C)O1,cell-free assay,competition with immobilised ligand,1 µM,100%
N[C@@H]1CCN(c2nccc(-c3cnn4ncccc34)n2)C1,binding,,1 µM,100%
COc1ncc2cc3ccccc3nc2c1C#N,cell-free assay,competition with immobilised ligand,5 µM,96%
F[C@@H]1CCN(c2nccc(-c3cnn4ncccc34)n2)C1,binding,,1 µM,83%
CNC(=O)[C@@H]1CC[C@@H](n2c(-c3ccc4cnccc4c3)nc3ccc(C(=O)NCc4cccc(C(N)=O)c4)cc32)C1,binding,competition with immobilised ligand,1 µM,92%
COCCOc1nc(-c2ccc(Cl)nc2)nc2c1CN(C(=O)c1ncn3ccccc13)CC2,cell-free assay,competition with immobilised ligand,0.1 µM,84%
c1cnn2ncc(-c3ccnc(N4CCC45COC5)n3)c2c1,binding,,1 µM,100%
Cc1nc(N2CC[C@@H](O)C2)ncc1-c1cc(C(F)(F)F)cc2[nH]ncc12,binding,competition with immobilised ligand,1 µM,100%
C[C@H]1CCN(c2nccc(-c3cnn4ncccc34)n2)C1,binding,,1 µM,100%
CCCOc1ccc([C@@H]2[C@@H](C(=O)O)[C@H](c3ccc4c(c3)OCO4)CN2CC(=O)Nc2c(CC)cccc2CC)cc1,cell-free assay,competition with immobilised ligand,1 µM,97%
Cc1cnc(Nc2ccc(C(=O)N3CCC(N4CCCC4)CC3)cc2)nc1-c1cc2ccccc2s1,binding,competition with immobilised ligand,1 µM,100%
O=C(Nc1c[nH]nc1C(=O)NC1CCNCC1)c1cc(F)cc(F)c1,binding,competition with immobilised ligand,1 µM,100%
COc1cc(-c2cn(C3CCc4ccccc4N(CC(F)(F)F)C3=O)nn2)ccc1-n1ccc(C)n1 (stereo not drawn),cell-free assay,competition with immobilised ligand,1 µM,100%
